Source: ChEMBL document CHEMBL1123815, “Heteroarotinoids. Synthesis, characterization, and biological activity in terms of an assessment of these systems to inhibit the induction of ornithine decarboxylase activity and to induce terminal differentiation of HL-60 cells” (J Med Chem, 1987)
Each block holds one molecule with its values, some of them ahead of it.

Experiments:
Format in all cases: functional
[1] = molecular target: T1, Ornithine decarboxylase (Mus musculus) (UniProt P00860); assay: Inhibition of TPA induced ODC(Ornithine decarboxylase) activity in mice epidermis at 17 nmol in the presence of TPA compared to control value
T1 sequence (whole entry): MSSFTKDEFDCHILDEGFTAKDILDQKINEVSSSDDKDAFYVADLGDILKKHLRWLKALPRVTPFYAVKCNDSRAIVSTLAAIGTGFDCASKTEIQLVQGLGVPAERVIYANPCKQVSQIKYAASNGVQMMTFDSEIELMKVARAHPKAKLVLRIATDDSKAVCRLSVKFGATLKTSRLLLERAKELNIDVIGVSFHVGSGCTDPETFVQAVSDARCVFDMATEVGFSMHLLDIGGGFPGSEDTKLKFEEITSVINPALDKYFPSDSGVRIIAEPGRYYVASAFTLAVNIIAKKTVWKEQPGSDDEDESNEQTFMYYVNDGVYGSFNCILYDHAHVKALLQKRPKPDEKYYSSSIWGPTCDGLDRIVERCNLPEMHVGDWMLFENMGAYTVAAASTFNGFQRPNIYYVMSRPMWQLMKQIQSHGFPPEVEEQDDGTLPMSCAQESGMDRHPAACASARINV
In short: (§1)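 Mouse epidermis in vivo: retinoid applied to shaved back 1 h before topical 10 nmol TPA. Mice killed 5 h after TPA. Epidermis separated, homogenized and centrifuged at 30000 g. Soluble ODC activity measured as nmol CO2 released per 30 or 60 min per mg protein. Values are mean ± SE of three groups of three mice. Percent inhibition = (acetone+TPA ODC − retinoid ODC)/(acetone+TPA ODC) × 100.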

[2] = molecular target: T1, Ornithine decarboxylase (Mus musculus); assay: Inhibition of TPA induced ODC(Ornithine decarboxylase) activity in mice epidermis at 17 nmol in the presence of TPA; in short: as §1
[3] = molecular target: T1, Ornithine decarboxylase (Mus musculus); assay: Inhibition of TPA induced ODC(Ornithine decarboxylase) activity in mice epidermis at 0 nmol in the presence of acetone + TPA; in short: as §1
[4] = molecular target: T1, Ornithine decarboxylase (Mus musculus); assay: Inhibition of TPA induced ODC(Ornithine decarboxylase) activity in mice epidermis at 17 nmol in the presence of 13-cis-retinoic acid + TPA; in short: as §1
[5] = molecular target: T1, Ornithine decarboxylase (Mus musculus); assay: Inhibition of TPA induced ODC(Ornithine decarboxylase) activity in mice epidermis at 17 nmol in the presence of 13-cis-retinoic acid + TPA compared to control value; in short: as §1
[6] = molecular target: T1, Ornithine decarboxylase (Mus musculus); assay: Inhibition of TPA induced ODC(Ornithine decarboxylase) activity in mice epidermis at 0 nmol in the presence of acetone; in short: as §1
[7] = molecular target: T1, Ornithine decarboxylase (Mus musculus); assay: Inhibition of TPA induced ODC(Ornithine decarboxylase) activity in mice epidermis at 34 nmol in the presence of TPA compared to control value; in short: as §1
[8] = molecular target: T1, Ornithine decarboxylase (Mus musculus); assay: Inhibition of TPA induced ODC(Ornithine decarboxylase) activity in mice epidermis at 34 nmol in the presence of TPA; in short: as §1
[9] = molecular target: T1, Ornithine decarboxylase (Mus musculus); assay: Inhibition of TPA induced ODC(Ornithine decarboxylase) activity in mice epidermis at 0 nmol in the presence of acetone+ TPA; in short: as §1
[10] = molecular target: T1, Ornithine decarboxylase (Mus musculus); assay: Inhibition of TPA induced ODC(Ornithine decarboxylase) activity in mice epidermis at 34 nmol in the presence of trans-retinoic acid + TPA; in short: as §1
[11] = molecular target: T1, Ornithine decarboxylase (Mus musculus); assay: Inhibition of TPA induced ODC(Ornithine decarboxylase) activity in mice epidermis at 0 nmol in the presence of acetone+TPA; in short: as §1
[12] = molecular target: T1, Ornithine decarboxylase (Mus musculus); assay: Inhibition of TPA induced ODC(Ornithine decarboxylase) activity in mice epidermis at 34 nmol in the presence of trans-retinoic acid + TPA compared to control value; in short: as §1

inhibition [1]: 89%
ODC activity ((nM of CO2) 30min-1 (mg of protein)-1) [2]: 0.1
ODC activity ((nM of CO2) 30min-1 (mg of protein)-1) [3]: 0.9
ODC activity ((nM of CO2) 30min-1 (mg of protein)-1) [4]: 0.1
inhibition [5]: 89%
ODC activity ((nM of CO2) 30min-1 (mg of protein)-1) [6]: 0
SMILES: CC(/C=C/C=C(\C)c1ccc2c(c1)C(C)(C)CCS2)=C\C(=O)O

inhibition [7]: 42%
ODC activity ((nM of CO2) hr-1 (mg of protein)-1) [8]: 0.97
SMILES: CC(/C=C/C=C(\C)c1ccc2c(c1)C(C)(C)CCS2)=C\C(=O)OCCN1C(=O)c2ccccc2C1=O

inhibition [7]: 0%
ODC activity ((nM of CO2) hr-1 (mg of protein)-1) [8]: 1.77
SMILES: C/C(=C\c1ccc(C#N)cc1)c1ccc2c(c1)C(C)(C)CCO2

inhibition [1]: 100%
ODC activity ((nM of CO2) 30min-1 (mg of protein)-1) [2]: 0
ODC activity ((nM of CO2) 30min-1 (mg of protein)-1) [6]: 0
SMILES: CCOC(=O)/C=C(C)/C=C/C=C(\C)c1ccc2c(c1)C(C)(C)CCS2

inhibition [7]: 34%
ODC activity ((nM of CO2) hr-1 (mg of protein)-1) [8]: 3.5
SMILES: C/C(=C\c1ccc(C=O)cc1)c1ccc2c(c1)C(C)(C)CCO2

inhibition [7]: 43%
ODC activity ((nM of CO2) hr-1 (mg of protein)-1) [4]: 0.14
ODC activity ((nM of CO2) hr-1 (mg of protein)-1) [9]: 1.67
inhibition [5]: 92%
ODC activity ((nM of CO2) hr-1 (mg of protein)-1) [8]: 0.95
SMILES: COC(=O)c1ccc(/C=C(\C)c2ccc3c(c2)C(C)(C)CCO3)cc1

inhibition [7]: 72%
ODC activity ((nM of CO2) hr-1 (mg of protein)-1) [8]: 1.5
SMILES: COC(=O)c1ccc(/C=C(\C)c2ccc3c(c2)C(C)(C)CO3)cc1

inhibition [7]: 74%
ODC activity ((nM of CO2) hr-1 (mg of protein)-1) [8]: 1.4
SMILES: CC(/C=C/C=C(\C)c1ccc2c(c1)C(C)(C)CCO2)=C\C(=O)O

ODC activity [10]: 1
ODC activity [11]: 5.3
inhibition [7]: 68%
inhibition [12]: 81%
ODC activity ((nM of CO2) hr-1 (mg of protein)-1) [8]: 1.7
SMILES: C/C(=C\c1ccc(CO)cc1)c1ccc2c(c1)C(C)(C)CCO2
